High-throughput results from PubChem BioAssay.
Glyco luc inh – N-linked glycosylation inhibition; D54 ERlucT glycosylation luciferase reporter, 24 h; percent of 100 nM tunicamycin response; reporter increase, % at 12.5 µM; actives 0.23% (n = 360,000);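 active = mean luciferase reporter signal, scaled so untreated is 0 and the glycosylation-blocking control 100, at or above a set limit in every replicate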;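 note: luciferase carries N-glycosylation sites so blocking glycosylation raises the light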
FN deposition inh – fibronectin deposition inhibition. AH1F fibroblasts, Alexa488-fibronectin deposition fluorescence, overnight. AID 743247. inhibition, % at 12.6 µM. actives 0.086% (n = 350,000);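 active = mean inhibition across replicates of 30% or more, regardless of how many single replicates reach that level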
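Material: AH1F fibroblast monolayer depositing Alexa488-labelled fibronectin into matrix / Amount: 10000 AH1F cells per well / Signal: fluorescence 485/525 nm / Medium: DMEM, 2% serum / Compound: single dose, pinned / Incubation: 1 h cell adhesion before compound, then overnight fibronectin incubation / Reagent: Alexa488-FN, 24 nM final / Read-out: inhibition of fibronectin deposition signal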
RAD52 inh – RAD52 (human) annealing inhibition; P43351; recombinant RAD52 DNA annealing, FRET fluorescence; inhibition, % at 18.7 µM; actives 0.46% (n = 360,000); AID 651710;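 active = every replicate showing at least 50% inhibition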
AF4-AF9 inh – MLL-AF4/AF9 protein interaction inhibition; inhibition, % at 10 µM; P42568; AlphaScreen, biotin-AF4 peptide binding to FLAG-AF9; actives 0.47% (n = 350,000); AID 651704;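 active = every replicate reaching a set inhibition limit, whatever the replicate mean, cut at about 25% in these data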
Target sequence (P42568 whole entry, looked up): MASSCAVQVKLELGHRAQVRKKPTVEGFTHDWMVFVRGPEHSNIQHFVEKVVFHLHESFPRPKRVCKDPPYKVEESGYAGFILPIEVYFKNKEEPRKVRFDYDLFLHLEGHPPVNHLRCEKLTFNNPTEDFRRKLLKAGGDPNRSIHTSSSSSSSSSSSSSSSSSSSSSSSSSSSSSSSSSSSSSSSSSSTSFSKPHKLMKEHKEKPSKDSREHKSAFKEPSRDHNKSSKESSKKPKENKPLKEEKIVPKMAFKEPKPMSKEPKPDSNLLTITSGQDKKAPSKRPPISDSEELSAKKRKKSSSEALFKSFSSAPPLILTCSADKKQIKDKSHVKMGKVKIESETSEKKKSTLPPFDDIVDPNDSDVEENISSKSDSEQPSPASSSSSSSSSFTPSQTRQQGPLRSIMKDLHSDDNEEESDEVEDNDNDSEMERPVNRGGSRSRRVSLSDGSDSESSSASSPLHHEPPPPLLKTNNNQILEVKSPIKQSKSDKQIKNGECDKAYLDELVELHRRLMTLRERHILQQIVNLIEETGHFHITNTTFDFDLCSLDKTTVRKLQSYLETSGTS
RAD54 inh – blocks human RAD54 Holliday junction branch migration; Q92698; FAM/BHQ fluorescence; inhibition, % at 10.4 µM; actives 0.14% (n = 360,000); AID 602329;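 active = mean normalized replicate activity at least 40 and at least half of replicates scoring 40 or more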;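 note: inhibitors cause a drop in the FAM fluorescence signal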
DNA binder FP – DNA binding artifact in RAD52 counter-screen | Salmon sperm DNA/acridine orange FP displacement | shares compounds with RAD52 inh | AC50, µM | actives 8% (n = 1,000);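 active = fitted half-maximal concentration for signal loss at or below twice the highest dose tested, in every separate run, actives reach about 64 µM in these data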
Each line names hits and unclear results; the compound was inactive in the other large screens (follow-up assays come after a bar, where shown). In the library only some 0.92% were active in any assay of this set; here they are far more common.

Nc1ccc2nc[nH]c2c1	RAD52 inh 84.5 (no result: RAD54 inh) | DNA binder FP inactive
C=CCN=c1scc(-c2ccc(F)cc2)n1/N=C/c1ccccn1	none (no result: RAD54 inh)
CCOC(=O)c1c(CN(C)C)n(C)c2c(O)c(N=NC(N)=O)c3ccc(Br)cc3c12	Glyco luc inh 28.1, RAD52 inh 101.0, RAD54 inh 58.0 | DNA binder FP inactive
Cc1cc(C)cc(NC(=S)NCc2cccn2C)c1	RAD52 inh 64.8 (no result: FN deposition inh, RAD54 inh) | DNA binder FP inactive
CC(=O)OCn1ncc(N2CCOCC2)c(Br)c1=O	RAD52 inh 94.3, AF4-AF9 inh 42.5 | DNA binder FP inactive
O=C(C[C@@H]1CC[C@@H]2[C@H](COC[C@@H](O)CN2S(=O)(=O)c2ccc(F)cc2)O1)N[C@H]1CCN(Cc2ccccc2)C1	none (no result: Glyco luc inh)
Nc1ccc(Nc2ccncc2)cc1	RAD52 inh 69.5 | DNA binder FP inactive
O=C1CCCCC1	RAD52 inh 91.0 (no result: FN deposition inh, AF4-AF9 inh) | DNA binder FP inactive
CN(C)c1ccc(C=c2c3ccccc3n3c2c2c([n+]3C)CCCC2)cc1	Glyco luc inh 69.9, RAD52 inh 89.1, AF4-AF9 inh 37.3 (no result: RAD54 inh) | DNA binder FP 6.93µM
O=c1c2ccccc2nc(/C=C/c2cccnc2)n1CCc1ccccc1	none
COc1ccc(NC(=O)Nc2ccc3c(c2)C(=O)N([C@H](C)CO)C[C@H](C)[C@H](CN(C)Cc2ccc4c(c2)OCO4)OCCCC[C@H](C)O3)cc1	none (no result: Glyco luc inh, FN deposition inh)
CCC(C)(C)c1ccc(OCCCC[n+]2cccc(C)c2)c(C(C)(C)CC)c1	RAD52 inh 76.4 (no result: RAD54 inh) | DNA binder FP inactive
CCOC(=O)C(C(=O)OCC)c1cc(Br)c2noc3c2c1C(=O)c1ccccc1-3	none (no result: FN deposition inh, RAD52 inh, AF4-AF9 inh, RAD54 inh)
CC(=O)c1cccc(-c2cnc3c(NC=O)cc(-c4ccccc4)cn23)c1	none
CC(=O)c1cccc(NC(=O)NCCc2c[nH]c3ccccc23)c1	none (no result: RAD54 inh)
CC(=O)Nc1ccc(NC(=O)CSc2ncc(C(=O)Nc3ccccc3)c(=O)n2C)cc1	none
CCN(CC)CCNC(=O)C(=O)NCC1OCCN1S(=O)(=O)c1cccs1 (centres undefined)	RAD52 inh 53.8 (no result: FN deposition inh) | DNA binder FP inactive
COc1ccc2[nH]c3c(C)c4ccncc4c(C)c3c2c1	RAD52 inh 99.6 (no result: FN deposition inh) | DNA binder FP inactive
Nc1ccc2ncccc2c1N	none (no result: RAD52 inh, AF4-AF9 inh)
COc1ccc2nc3cc(Cl)ccc3c(Nc3ccc(O)c(CN4CCN(C)CC4)c3)c2c1	RAD52 inh 103.8, AF4-AF9 inh 58.6 (no result: RAD54 inh) | DNA binder FP 6.08µM
COc1ccc(-c2cc(CNc3nc(NCc4ccccc4OC)nc4ccsc34)on2)cc1	RAD52 inh 61.4 | DNA binder FP inactive
CC1CCN(CCOCCOc2ccc(Cl)cc2Br)CC1	RAD52 inh 52.5 (no result: FN deposition inh) | DNA binder FP inactive
C[C@@H]1CCCCO[C@@H](CN(C)S(=O)(=O)c2cn(C)cn2)[C@@H](C)CN([C@@H](C)CO)C(=O)c2cc(NC(=O)Nc3ccc4c(c3)OCO4)ccc2O1	none (no result: Glyco luc inh, FN deposition inh)
CN(C)CCCNC(=O)C[C@@H]1CC[C@@H]2[C@H](COC[C@@H](O)CN2C(=O)c2ccncc2)O1	none (no result: Glyco luc inh)
CCc1ccc2nc(N(CCCN(C)C)C(=O)c3ccc(S(=O)(=O)N4CCc5ccccc5C4)cc3)sc2c1	none
CCN(CC)CCCNC(=O)c1[nH]c2ccccc2c1Sc1ccc(Cl)cc1	RAD52 inh 69.8 | DNA binder FP inactive
CN1CCN(C(=O)C[C@@H]2CC[C@@H]3[C@H](COC[C@H](O)CN3Cc3cccc(Cl)c3)O2)CC1	none (no result: Glyco luc inh)
